A selection: hits, their analogues and other compounds. The true share with any hit is near 3%.
Yeast growth inh: growth inhibitors of yeast BB579 in restrictive medium, primary screen, yeast lifespan-shortening project, S. cerevisiae; OD615, 48 h; inhibition, % at 10 µM; actives 0.51% (n = 140,000);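 active = inhibition above a set limit, 3 SD over the mean compound inhibition, cut at about 44% in these data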
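System: DeaD yeast strain BB579; buffer or medium: CSMM-D dextrose restrictive medium; technique: OD at 615 nm; schedule: 4 h cell preincubation, 48 h compound exposure, 30 °C humidified; doses: single 10 µM dose; controls: amphotericin B 10 µg/mL, positive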
INS promoter inh: inhibitors of insulin promoter-driven GFP, primary screen, imaging, TRM-6 cells, eGFP reporter, cell count; reporter expression induced with tamoxifen; inhibition, % at 2 µM; AID 1273, 2008; actives 0.9% (n = 130,000);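 active = inhibition above the mean plus 3 SD, with well images judged a real hit on visual review, cut at about 60% in these data, passing the limit was not always enough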
Yeast life ext: compounds extending yeast replicative lifespan, primary screen, S. cerevisiae, OD615; actives 0.68% (n = 130,000); S. cerevisiae growth with nicotinamide; deaD strain in restrictive glucose medium; inhibition of the nicotinamide effect, % at 10 µM;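 active = inhibition above a set limit, placed 3 SD over the median of all compounds, cut at about 26% in these data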;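 note: 0% = nicotinamide-treated wells and 100% = cells grown without nicotinamide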
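System: Modified budding yeast, DeaD strain | Buffer or medium: Restrictive glucose medium | Also added: 1.5 mM nicotinamide | Doses: 10 µM single point, 0.25% DMSO | Schedule: 48 h compound exposure at 30 °C, humidified | Detection: Absorbance at 615 nm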
Insulin prom up: insulin promoter activators in MIN6 cells, imaging, high-content screening, mouse beta cells; actives 0.3% (n = 190,000); AID 1625, 2009; MIN6 insulin promoter-GFP reporter; hits give high values; z-score at 5 µM;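 active = z-score above 3 at 5 µM with at least 500 cells counted in the well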
RAM inhibit: inhibitors of the yeast RAM network, primary screen, dse1pr::URA3 reporter, 5-FOA selection; S. cerevisiae dse1pr::URA3 reporter, 5-FOA growth OD615, 2 d; analog-sensitive cbk1-as2 kinase mutant strain; inhibition, % at 50 µM; actives 1.8% (n = 190,000);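 active = inhibition above a set limit, 3 SD over mean compound inhibition, cut at about 8.4% in these data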;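 note: 0% = DMSO-only wells with no growth and 100% = 10 µM 1-NA-PP1 full growth; inhibition rescues growth on 5-FOA so higher OD means more RAM inhibition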
* marks the source's active call; other numbers are inactive results; i = inactive; nt = not tested or not shown.

SMILES	Yeast growth inh	INS promoter inh	Yeast life ext	Insulin prom up	RAM inhibit
COc1ccc(C(=O)c2nccc3ccccc23)cc1	nt	nt	nt	0.47	-0.6
COc1ccc(/C=N/NC(=O)CC2N=C(Cc3ccccc3)NNC2=O)cc1OC (stereo not given)	-40.5	-7.1	-4.9	0.09	0.7
COc1ccc(C)cc1NC(=S)NC(C)c1ccc(OC)c(OC)c1 (stereo not given)	nt	nt	nt	-0.98	3.4
C=CCNc1ncnc2c1[nH]c1ccccc12	-5.3	56.2	-9.3	-2.69	0.7
Cc1noc(NS(=O)(=O)c2ccc(N/C=C\C(=O)c3ccc(F)cc3)cc2)c1C	nt	-17.6	nt	0.89	8.6*
CC1CCCC(NC(=O)CCCn2c(=S)[nH]c3ccccc3c2=O)C1C (stereo not given)	nt	-46.7	nt	-1.45	9.0*
CCCOc1cccc(-c2nn(-c3ccccc3)cc2/C=C(\C#N)C(=O)NCCCn2ccnc2)c1	-23.6	-17.5	-3.9	-0.07	-1.1
CC(=O)N1CCN(C(=O)c2cc(C)nc3ccccc23)CC1	nt	70.6*	nt	-0.05	-1.0
CCOc1ccc2nc(NC(=O)CN3CCC(n4nnc5cc(C(F)(F)F)ccc54)CC3)sc2c1	-53.7	77.1*	-6.0	-1.95	5.8
Cc1cc(C(=O)COC(=O)c2ccc[nH]c2=O)c(C)n1-c1ccc(F)cc1	53.8*	0.0	17.0	-0.2	-1.0
CC(=O)c1ccc(NC(=O)c2ccc(S(=O)(=O)N3CCCC3)cc2)cc1	-31.9	-1.2	-6.3	-0.13	2.1
O=C(O)c1ccc2c(c1)C(=O)N(c1cccc(S(=O)(=O)Nc3cccc(C(F)(F)F)c3)c1)C2=O	nt	nt	nt	-0.13	-0.4
Cc1nn(C(=O)c2ccco2)c(C)c1Sc1ccc(Br)cc1	-39.0	nt	-10.2	0.21	8.8*
CC1(c2ccccc2)NC(=O)N(Cc2ccc([N+](=O)[O-])cc2)C1=O (stereo not given)	-24.8	nt	-1.8	0.14	1.4
CCC(C)c1ccccc1NC(=O)Cc1coc2cc3c(cc12)CCC3 (stereo not given)	-46.5	nt	15.9	nt	9.5*
CC1CCN(S(=O)(=O)c2ccc(NC(=O)Cc3cccs3)cc2)CC1	-42.5	13.3	-11.6	0.25	9.1*
COc1ccccc1N1CCN(C(=O)c2n[nH]c3ccccc23)CC1	nt	75.0*	nt	-0.95	2.1
Cn1nc([N+](=O)[O-])nc1Sc1nnnn1-c1ccc(C(=O)O)cc1	nt	nt	nt	1.11	0.4
C/C(=N\Nc1ccc(Cl)cc1)c1c(O)cc(C)oc1=O	nt	-33.3	nt	-0.34	-0.8
CCN1C(=O)/C(=C2\SC(=S)N(CCCOC)C2=O)c2ccccc21	-28.9	nt	-5.3	-0.44	9.5*
CCSc1cc(N2CCCC2)nc(-c2ccccc2Cl)n1	-12.2	-40.0	4.7	0.06	0.0
O=c1cc(CSc2nnc(COc3ccccc3)n2-c2ccccc2)c2ccccc2[nH]1	-25.5	-42.9	-0.3	-0.09	4.4
COc1cc(NS(=O)(=O)c2ccc(N/C=C(\C#N)c3nc4cc(Cl)ccc4o3)cc2)nc(OC)n1	-79.5	26.7	2.9	-1.22	9.1*
Cc1ccc(SCc2nc(-c3ccccc3)no2)cc1	-14.8	63.6	-9.5	-0.81	1.7
Cc1ccc(C(=O)Nc2ccc(Br)cc2)cc1S(=O)(=O)Nc1ccccn1	-39.8	nt	5.6	0.02	4.5
SMILES	Yeast growth inh	INS promoter inh	Yeast life ext	Insulin prom up	RAM inhibit
O=C(CN(C(=O)CCC(=O)Nc1nccs1)C1CCCC1)NCc1ccc2c(c1)OCO2	nt	nt	nt	0.31	0.1
CC(=O)c1ccc(Nc2nc(=O)c3cccnc3s2)cc1	-18.0	79.3*	-18.1	0.24	0.3
Cc1nc2c(oc3ccccc32)c(=O)o1	-34.8	0.0	1.4	4.23*	-0.5
CC1=NN(c2nc(-c3ccccc3)cs2)C(=O)C1N=Nc1ccccc1 (stereo not given)	nt	nt	nt	0.46	4.6
COCCNC(=O)C(=O)N/N=C(\C)CC(=O)Nc1cccnc1	nt	nt	nt	0.06	1.2
CSc1cccc(NC(=S)N(CCCN2CCC(C)CC2)Cc2cccs2)c1	nt	-13.3	nt	-0.03	-0.4
Cc1cc(O)c(/C=N/Nc2ccccc2)c(=O)o1	86.8*	-18.8	-15.7	1.3	0.2
COc1cc2[nH]c(=O)n(CCCCCC(=O)NCCc3c[nH]c4ccccc34)c(=O)c2cc1OC	-19.1	66.7*	-23.4	nt	1.3
O=C1SC(SC(=Nc2ccccc2)Nc2ccccc2)C(=O)N1c1ccccc1 (stereo not given)	-8.7	11.1	33.7*	0.39	1.6
Cc1cc([N+](=O)[O-])ccc1-c1ccc(C2Nc3ccccc3C(=O)N2O)o1 (stereo not given)	50.2*	-27.3	-13.8	nt	0.5
S=C(Nc1ccc(Oc2ccccc2)cc1)NC1CCCCCC1	56.1*	nt	-1.6	0.03	10.5*
N#Cc1nc(Cc2ccccc2)oc1N1CCN(c2ccccc2)CC1	-33.2	50.0	-7.8	0.29	4.5
CCOC(=O)N1CCN(C(=O)NC2CCCCC2)CC1	-31.2	-29.7	-19.8	3.74*	1.4
CCN(Cc1ccccc1)C(c1cccc(C#N)c1)c1nnnn1C(C)(C)C (stereo not given)	-54.8	-118.2	-7.4	-0.45	2.6
O=C(NCc1ccc(Cl)cc1)c1ccccc1CCc1ccccc1	-9.1	-23.5	41.0*	-0.57	5.3
Cc1ccc(-n2c(SCC(=O)Nc3cccc(S(=O)(=O)NC4=NCCCCC4)c3)nc3ccccc3c2=O)cc1	-19.4	nt	-2.4	0.28	9.8*
COc1ccc(OC)c(NC(=S)N2CCC(C(O)(c3ccccc3)c3ccccc3)CC2)c1	-43.0	nt	-1.2	-0.17	2.9
CCOC(=O)c1cc2sccc2n1Cc1ccccc1	-22.9	0.0	-9.6	0.55	0.9
CC(C)c1ccc(C(=O)NNC(=O)C2CC=CCC2C(=O)O)cc1 (stereo not given)	-8.8	-20.0	0.4	-0.06	0.0
O=C(Nc1cnn(Cc2ccc(F)cc2)c1)c1cc2nc(-c3ccco3)cc(C(F)(F)F)n2n1	-35.8	nt	-3.0	0.27	9.5*
Cc1ccc(/C=C/c2nc3ccccc3c(=O)n2CCc2ccccc2)cc1	-37.5	nt	1.5	-0.53	10.1*
C=CCn1cnc2c(c1=O)c1nc3ccccc3nc1n2/N=C/c1cc(OC)c(OC)c(OC)c1	58.4*	0.0	-24.2	-0.59	-0.1
CC(C)Oc1cccc(C(=O)NC(=S)Nc2ccc(Cl)c(C(=O)O)c2)c1	-16.1	34.6	-15.7	0.57	7.6
CCN(Cc1ccccc1)C(c1ccc(C(F)(F)F)cc1)c1nnnn1C(C)(C)C (stereo not given)	-24.4	6.9	nt	nt	11.4*
CCCCCCCn1c(NC(=O)CC)nc2ccccc21	nt	nt	nt	-1.93	nt

Source: PubChem BioAssay (several laboratories)
